We go through 14 compounds from ChEMBL document CHEMBL2331171, “Anti-malarial activity of new N-acetyl-L-leucyl-L-leucyl-L-norleucinal (ALLN) derivatives against Plasmodium falciparum” (Bioorg Med Chem Lett, 2013).

Where a SMILES comes first, the peptide text is derived from it. [ ]: non-standard residue; d: D form. Nle = CCCC[C@H](N)C(=O)O

For orientation: CC50 means the concentration giving 50% cytotoxicity. Usually IC50 stands for the midpoint of a concentration-inhibition curve.

Data set [1] in a line: Cytotoxicity against human HeLa cells assessed as growth inhibition after 48 hrs by MTS assay. The data set is classed as cell-based. (Tetrazolium assays rely on reduction of a dye to a coloured formazan, in cell work by metabolically active cells.)
The test system of data set [2] is Plasmodium falciparum. The data set is described as follows: Antimalarial activity against Plasmodium falciparum FCR-3 infected in erythrocytes assessed as reduction in parasitemia after 72 hrs by light microscopic analysis. The following applies: FCR-3/Gambia. The data set is classed as functional, cell-based. In short, it runs like this: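 P. falciparum FCR3 in erythrocytes exposed to compounds; parasitemia (parasite content of erythrocytes) counted microscopically; concentration giving 50% growth inhibition derived. Mean SD of three independent experiments, each in triplicate.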

A short description of data set [3]: Therapeutic index, ratio of CC50 for human HeLa cells to IC50 for Plasmodium falciparum FCR-3. The data set is classed as cell-based. The following applies: HeLa cells versus Plasmodium falciparum FCR-3, read-out: Ratio CC50/IC50.

Consider `CNC(=O)/C=C/[C@H](Cc1ccccc1)NC(=O)[C@@H](CCCNC(=O)OCc1ccccc1)NC(C)C`, for which, in data set [1], the half-maximal cytotoxic concentration (CC50) at 48 h turned out to be 611 µM. In addition, the IC50 in data set [2] worked out at 56.3 µM. In data set [3], the selectivity ratio was determined as 10.8.

Consider `CCCC[C@@H](C=O)NC(=O)[C@H](CC(C)C)NC(=O)[C@H](CC(C)C)NC(C)=O` (Ac-Leu-Leu-[Nle]-aldehyde), for which, in data set [1], the CC50 at 48 h was determined as 25.1 µM. Further, in data set [2], the IC50 turned out to be 0.64 µM. In addition, in data set [3], the selectivity ratio came out at 39.2.

With `CNC(=O)/C=C/[C@H](Cc1ccccc1)NC(=O)[C@@H](CCCNC(=O)OCc1ccccc1)NC(=O)OC(C)(C)C`, in data set [1], the CC50 at 48 h is 1060 µM. Also, the IC50 in data set [2] worked out at 5 µM. Besides, the selectivity ratio in data set [3] is 157.

In the case of `CN(C)C(=O)/C=C/C=C/[C@H](Cc1ccccc1)NC(=O)[C@@H](CCCNC(=O)OCc1ccccc1)NC(=O)OC(C)(C)C`, the CC50 at 48 h in data set [1] was found to be 117 µM. The IC50 in data set [2] is above 100 µM.

As for `CC(C)(C)OC(=O)N[C@H](CCCNC(=O)OCc1ccccc1)C(=O)N[C@H](/C=C/C=C/C(=O)N1CCCC1)Cc1ccccc1`, the CC50 at 48 h in data set [1] was 53.1 µM. For the same compound, in data set [2], the IC50 is above 100 µM.

For `CNC(=O)/C=C/[C@H](Cc1ccccc1)NC(=O)[C@@H](CCCNC(=O)OCc1ccccc1)NCc1cc(OC)cc(OC)c1`, the CC50 at 48 h in data set [1] worked out at 259 µM. In data set [2], the IC50 amounted to 16.4 µM. In addition, the selectivity ratio in data set [3] turned out to be 15.8.

For `CNC(=O)/C=C/[C@H](Cc1ccccc1)NC(=O)[C@@H](CCCNC(=O)OCc1ccccc1)NCc1cccc(C)c1`, the CC50 at 48 h in data set [1] turned out to be 242 µM. In addition, the concentration for half-maximal inhibition (IC50) in data set [2] amounted to 5 µM. Besides, the selectivity ratio in data set [3] is 48.3.

With `CNC(=O)/C=C/[C@H](Cc1ccccc1)NC(=O)[C@@H](CCCNC(=O)OCc1ccccc1)NCc1ccc(OC)cc1`, the CC50 at 48 h in data set [1] was 461 µM. For the same compound, in data set [2], the IC50 was 16.7 µM. For the same compound, the selectivity ratio in data set [3] was 27.6.

Consider `CNC(=O)/C=C/[C@H](Cc1ccccc1)NC(=O)[C@@H](CCCNC(=O)OCc1ccccc1)NCc1ccccc1`, for which the CC50 at 48 h in data set [1] is 253 µM. Also, the IC50 in data set [2] came out at 15.3 µM. In addition, in data set [3], the selectivity ratio stood at 16.5.

Regarding `CC(C)(C)OC(=O)N[C@H](CCCNC(=O)OCc1ccccc1)C(=O)N[C@H](/C=C/C=C/C(=O)N1CCCCC1)Cc1ccccc1`, the CC50 at 48 h in data set [1] came out at 175 µM. In addition, in data set [2], the IC50 was determined as 15.7 µM. Moreover, the selectivity ratio in data set [3] came out at 11.2.

As for `CC(C)NC(=O)/C=C/[C@H](Cc1ccccc1)NC(=O)[C@@H](CCCNC(=O)OCc1ccccc1)NC(=O)OC(C)(C)C`, in data set [1], the CC50 at 48 h came to 314 µM. Besides, the IC50 in data set [2] turned out to be 9.29 µM. In data set [3], the selectivity ratio came out at 33.8.

For `CC(C)(C)OC(=O)N[C@H](CCCNC(=O)OCc1ccccc1)C(=O)N[C@H](/C=C/C(=O)N1CCCC1)Cc1ccccc1`, the CC50 at 48 h in data set [1] came to 153 µM. In addition, the IC50 in data set [2] came to 11.4 µM. The selectivity ratio in data set [3] was 13.4.

Turning to `CCNC(=O)/C=C/[C@H](Cc1ccccc1)NC(=O)[C@@H](CCCNC(=O)OCc1ccccc1)NC(=O)OC(C)(C)C`, the CC50 at 48 h in data set [1] was determined as 2000 µM. The IC50 in data set [2] is above 100 µM.

On to `CNC(=O)/C=C/C=C/[C@H](Cc1ccccc1)NC(=O)[C@@H](CCCNC(=O)OCc1ccccc1)NC(=O)OC(C)(C)C`, for which the CC50 at 48 h in data set [1] is 281 µM. Moreover, in data set [2], the IC50 amounted to 23.6 µM. Further, the selectivity ratio in data set [3] turned out to be 11.9.
